According to ChEMBL document CHEMBL4261642, “Design, synthesis, and ex vivo evaluation of a selective inhibitor for retinaldehyde dehydrogenase enzymes” (Bioorg Med Chem, 2018):
Active and inactive are the calls of the source. The calls are words filed in the database; no cut-off is given here.

Experiments:
[1] = molecular target: T1, Retinal dehydrogenase 2 (Gallus gallus) (UniProt O93344); experiment: Inhibition of RALDH2 in living intact choroid isolated from normal chick eyes assessed as inhibition of ATRA synthesis after 24 hrs in presence of retinaldehyde and NAD+
T1 sequence (whole entry): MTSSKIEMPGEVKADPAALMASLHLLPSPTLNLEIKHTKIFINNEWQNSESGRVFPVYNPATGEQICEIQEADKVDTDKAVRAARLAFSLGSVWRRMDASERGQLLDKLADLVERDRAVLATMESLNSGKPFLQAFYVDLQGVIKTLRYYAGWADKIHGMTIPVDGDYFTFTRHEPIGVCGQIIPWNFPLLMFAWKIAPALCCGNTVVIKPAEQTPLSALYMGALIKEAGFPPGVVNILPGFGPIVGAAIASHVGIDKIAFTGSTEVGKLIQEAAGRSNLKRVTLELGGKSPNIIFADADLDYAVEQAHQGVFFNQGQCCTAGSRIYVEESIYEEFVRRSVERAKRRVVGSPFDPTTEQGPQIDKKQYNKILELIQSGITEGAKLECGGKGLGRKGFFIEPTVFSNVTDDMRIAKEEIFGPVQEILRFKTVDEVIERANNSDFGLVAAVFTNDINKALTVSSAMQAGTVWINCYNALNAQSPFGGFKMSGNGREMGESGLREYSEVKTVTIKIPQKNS

Retinal dehydrogenase 2 = molecular target: T2, Retinal dehydrogenase 2 (Gallus gallus, UniProt O93344); experiment: Inhibition of RALDH2 in living intact choroid isolated from 4 day recovering chick eyes assessed as inhibition of ATRA synthesis after 24 hrs in presence of […]
T2 sequence (O93344 whole entry): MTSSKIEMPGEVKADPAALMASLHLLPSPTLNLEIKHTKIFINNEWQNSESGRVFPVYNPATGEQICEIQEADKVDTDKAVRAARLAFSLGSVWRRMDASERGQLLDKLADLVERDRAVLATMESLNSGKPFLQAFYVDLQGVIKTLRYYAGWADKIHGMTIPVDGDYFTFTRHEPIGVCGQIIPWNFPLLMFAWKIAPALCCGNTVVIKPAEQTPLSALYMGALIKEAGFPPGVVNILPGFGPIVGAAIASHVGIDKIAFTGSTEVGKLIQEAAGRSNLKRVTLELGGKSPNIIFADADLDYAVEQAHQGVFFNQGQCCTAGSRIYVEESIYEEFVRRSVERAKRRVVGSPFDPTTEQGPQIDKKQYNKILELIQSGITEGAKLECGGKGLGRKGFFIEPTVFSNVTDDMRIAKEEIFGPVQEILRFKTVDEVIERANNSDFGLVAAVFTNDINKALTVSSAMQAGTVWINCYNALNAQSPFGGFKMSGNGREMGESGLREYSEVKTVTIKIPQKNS

[2] = molecular target: T1, Retinal dehydrogenase 2 (Gallus gallus); experiment: Inhibition of RALDH2 in living intact choroid isolated from 4 day recovering chick eyes assessed as inhibition of ATRA synthesis at 0.1 uM after 24 hrs in presence of […]
[3] = molecular target: T1, Retinal dehydrogenase 2 (Gallus gallus); experiment: Inhibition of RALDH2 in living intact choroid isolated from 4 day recovering chick eyes assessed as inhibition of ATRA synthesis at 10 uM after 24 hrs in presence of […]
[4] = molecular target: T1, Retinal dehydrogenase 2 (Gallus gallus); experiment: Inhibition of RALDH2 in living intact choroid isolated from 4 day recovering chick eyes assessed as inhibition of ATRA synthesis at 1 uM after 24 hrs in presence of […]
[5] = molecular target: T3, Aldehyde dehydrogenase, mitochondrial (Homo sapiens, UniProt P05091); experiment: Inhibition of N-terminal His6-tagged recombinant human mitochondrial ALDH2 using propionaldehyde as substrate preincubated for 20 mins to 1 hr followed by substrate addition and measured for 5 mins in presence of NADH by spectrophotometric assay; conditions: read-out: IC50
T3 sequence (P05091 whole entry): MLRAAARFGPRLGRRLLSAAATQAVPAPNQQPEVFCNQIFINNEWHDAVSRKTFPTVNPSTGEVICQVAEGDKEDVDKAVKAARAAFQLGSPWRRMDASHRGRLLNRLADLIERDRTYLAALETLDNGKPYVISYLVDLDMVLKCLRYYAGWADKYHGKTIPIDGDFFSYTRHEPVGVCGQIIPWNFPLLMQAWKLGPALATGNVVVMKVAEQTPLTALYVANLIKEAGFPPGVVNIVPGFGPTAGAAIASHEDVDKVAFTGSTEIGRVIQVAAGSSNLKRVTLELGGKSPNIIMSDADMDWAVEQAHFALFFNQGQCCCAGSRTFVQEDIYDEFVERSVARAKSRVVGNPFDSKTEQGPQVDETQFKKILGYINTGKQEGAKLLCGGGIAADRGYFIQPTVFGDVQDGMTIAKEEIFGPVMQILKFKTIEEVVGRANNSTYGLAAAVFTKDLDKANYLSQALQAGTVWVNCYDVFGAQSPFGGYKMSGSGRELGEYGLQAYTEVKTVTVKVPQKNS

[6] = compound: CC1=C(/C=C/C(C)=C/C=C/C(C)=C/C(=O)C(Cl)Cl)C(C)(C)CCC1; experiment: (§1) Inhibition of N-terminal His6-tagged recombinant chick RALDH1 expressed in Escherichia coli BL21(DE3) cells at 100 nM using RAL as substrate assessed as Km preincubated for 20 mins followed by substrate addition and measured after 30 mins in presence of NADH by fluorescence assay (reference value: 67.09 +/- 25.06 microM); conditions: Gallus gallus
[7] = compound: CC1=C(/C=C/C(C)=C/C=C/C(C)=C/C(=O)C(Cl)Cl)C(C)(C)CCC1; experiment: as §1, with “1000” for “100”; conditions: Gallus gallus
[8] = compound: CC1=C(/C=C/C(C)=C/C=C/C(C)=C/C(=O)C(Cl)Cl)C(C)(C)CCC1; experiment: as §1, with “Vmax” for “Km”, “54.77” for “67.09”, “7.58 pmol/microM/min)” for “25.06 microM)”; conditions: Gallus gallus
[9] = compound: CC1=C(/C=C/C(C)=C/C=C/C(C)=C/C(=O)C(Cl)Cl)C(C)(C)CCC1; experiment: as §1, with “500” for “100”, “Vmax” for “Km”, “54.77” for “67.09”, “7.58 pmol/microM/min)” for “25.06 microM)”; conditions: Gallus gallus
[10] = compound: CC1=C(/C=C/C(C)=C/C=C/C(C)=C/C(=O)C(Cl)Cl)C(C)(C)CCC1; experiment: as §1, with “500” for “100”; conditions: Gallus gallus
[11] = compound: CC1=C(/C=C/C(C)=C/C=C/C(C)=C/C(=O)C(Cl)Cl)C(C)(C)CCC1; experiment: as §1, with “1000” for “100”, “Vmax” for “Km”, “54.77” for “67.09”, “7.58 pmol/microM/min)” for “25.06 microM)”; conditions: Gallus gallus
[12] = compound: CC1=C(/C=C/C(C)=C/C=C/C(C)=C/C(=O)C(Cl)Cl)C(C)(C)CCC1; experiment: as §1, with “RALDH2” for “RALDH1”, “Vmax” for “Km”, “1665” for “67.09”, “239.28 pmol/microM/min)” for “25.06 microM)”; conditions: Gallus gallus
[13] = compound: CC1=C(/C=C/C(C)=C/C=C/C(C)=C/C(=O)C(Cl)Cl)C(C)(C)CCC1; experiment: as §1, with “RALDH2” for “RALDH1”, “250” for “100”, “Vmax” for “Km”, “1665” for “67.09”, “239.28 pmol/microM/min)” for “25.06 microM)”; conditions: Gallus gallus
[14] = compound: CC1=C(/C=C/C(C)=C/C=C/C(C)=C/C(=O)C(Cl)Cl)C(C)(C)CCC1; experiment: as §1, with “RALDH2” for “RALDH1”, “200” for “100”, “82.12” for “67.09”, “28.41” for “25.06”; conditions: Gallus gallus
[15] = compound: CC1=C(/C=C/C(C)=C/C=C/C(C)=C/C(=O)C(Cl)Cl)C(C)(C)CCC1; experiment: as §1, with “RALDH2” for “RALDH1”, “82.12” for “67.09”, “28.41” for “25.06”; conditions: Gallus gallus
[16] = compound: CC1=C(/C=C/C(C)=C/C=C/C(C)=C/C(=O)C(Cl)Cl)C(C)(C)CCC1; experiment: as §1, with “RALDH2” for “RALDH1”, “250” for “100”, “82.12” for “67.09”, “28.41” for “25.06”; conditions: Gallus gallus
[17] = compound: CC1=C(/C=C/C(C)=C/C=C/C(C)=C/C(=O)C(Cl)Cl)C(C)(C)CCC1; experiment: as §1, with “RALDH2” for “RALDH1”, “150” for “100”, “Vmax” for “Km”, “1665” for “67.09”, “239.28 pmol/microM/min)” for “25.06 microM)”; conditions: Gallus gallus
[18] = compound: CC1=C(/C=C/C(C)=C/C=C/C(C)=C/C(=O)C(Cl)Cl)C(C)(C)CCC1; experiment: as §1, with “RALDH2” for “RALDH1”, “150” for “100”, “82.12” for “67.09”, “28.41” for “25.06”; conditions: Gallus gallus
[19] = compound: CC1=C(/C=C/C(C)=C/C=C/C(C)=C/C(=O)C(Cl)Cl)C(C)(C)CCC1; experiment: Inhibition of N-terminal His6-tagged recombinant chick RALDH2 expressed in Escherichia coli BL21(DE3) cells at 150 nM using RAL as substrate assessed as Vmax at enzyme concentrations of 183 to 365 nM measured after 30 mins in presence of NADH by fluorescence assay; conditions: Gallus gallus
Summary of the method: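 Chick RALDH2 at 46–365 nM pre-incubated 20 min with a fixed 150 nM inhibitor. NADH synthesis then started with 250 μM retinaldehyde and 4 mM NAD+, 30 min at 37°C, read fluorimetrically. Vmax plotted against enzyme concentration.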

[20] = compound: CC1=C(/C=C/C(C)=C/C=C/C(C)=C/C(=O)C(Cl)Cl)C(C)(C)CCC1; experiment: as §1, with “RALDH2” for “RALDH1”, “200” for “100”, “Vmax” for “Km”, “1665” for “67.09”, “239.28 pmol/microM/min)” for “25.06 microM)”; conditions: Gallus gallus
[21] = compound: CC1=C(/C=C/C(C)=C/C=C/C(C)=C/C(=O)C(Cl)Cl)C(C)(C)CCC1; experiment: as §1, with “RALDH2” for “RALDH1”, “50” for “100”, “82.12” for “67.09”, “28.41” for “25.06”; conditions: Gallus gallus
[22] = compound: CC1=C(/C=C/C(C)=C/C=C/C(C)=C/C(=O)C(Cl)Cl)C(C)(C)CCC1; experiment: as §1, with “RALDH2” for “RALDH1”, “50” for “100”, “Vmax” for “Km”, “1665” for “67.09”, “239.28 pmol/microM/min)” for “25.06 microM)”; conditions: Gallus gallus

For `O=C(NCCCCCCCCNC(=O)C(Cl)Cl)C(Cl)Cl`, the inhibition [1] was “inactive”, the EC50 (Retinal dehydrogenase 2) was 44.5 nM and the inhibition [2] was 40%. The inhibition [3] was 76%, the inhibition [4] was 51% and the IC50 [5] was 229 nM.

B1: Aldehyde dehydrogenase 1A1 (Gallus gallus), P27463 (protein)
chain: MKKQGSPSNPAPVLPALPEPLKDLKIKYTKIFINNEWHDSVSGKKFEVFNPANEEKICEVAEGDKADIDKAVKAARKAFELGSPWRTMDASERGRLLNKLADLVERDRLTLATMEAIDGGKLFSTAYLMDLGACIKTIRYCAGWADKIHGRTVPMDGNFFTFTRHEPVGVCGQIIPWNFPLVMFIWKIAPALCCGNTVVVKPAEQTPLSALYMGSLIKEAGFPPGVVNIVPGFGPTAGAAISHHMDIDKVSFTGSTEVGKLIKEAAGKTNLKRVTLELGGKSPNIIFADADLDEAAEFAHIGLFYHQGQCCIAGSRIFVEEPIYDEFVRRSIERAKKYTLGDPLLPGVQQGPQIDKEQFQKILDLIESGKKEGAKLECGGGPWGNKGYFIQPTVFSNVTDDMRIAKEEIFGPVQQIMKFKTIDEVIKRANNTTYGLAAAVFTKDIDKALTFASALQAGTVWVNCYSAFSAQCPFGGFKMSGNGRELGEYGLQEYTEVKTVTIKIPQKNS
Work on B1 yielded a Km [6] of 62.2 µM, a Km [7] of 22.8 µM and a Vmax [8] of 50.1 pmol/µM/min. For the same molecule, the Vmax [9] was 33.8 pmol/µM/min, the Km [10] was 32.9 µM and the Vmax [11] was 25.7 pmol/µM/min.

B2: Retinal dehydrogenase 2 (Gallus gallus), O93344 (protein)
chain: MTSSKIEMPGEVKADPAALMASLHLLPSPTLNLEIKHTKIFINNEWQNSESGRVFPVYNPATGEQICEIQEADKVDTDKAVRAARLAFSLGSVWRRMDASERGQLLDKLADLVERDRAVLATMESLNSGKPFLQAFYVDLQGVIKTLRYYAGWADKIHGMTIPVDGDYFTFTRHEPIGVCGQIIPWNFPLLMFAWKIAPALCCGNTVVIKPAEQTPLSALYMGALIKEAGFPPGVVNILPGFGPIVGAAIASHVGIDKIAFTGSTEVGKLIQEAAGRSNLKRVTLELGGKSPNIIFADADLDYAVEQAHQGVFFNQGQCCTAGSRIYVEESIYEEFVRRSVERAKRRVVGSPFDPTTEQGPQIDKKQYNKILELIQSGITEGAKLECGGKGLGRKGFFIEPTVFSNVTDDMRIAKEEIFGPVQEILRFKTVDEVIERANNSDFGLVAAVFTNDINKALTVSSAMQAGTVWINCYNALNAQSPFGGFKMSGNGREMGESGLREYSEVKTVTIKIPQKNS
B2 was tested, and the Vmax [12] was 1150 pmol/µM/min, the Vmax [13] was 503 pmol/µM/min and the Km [14] was 18.3 µM. For the same molecule, the Km [15] was 47.2 µM, the Km [16] was 14.9 µM and the Vmax [17] was 867 pmol/µM/min. For the same molecule, the Km [18] was 22.7 µM, the Vmax [19] was 0.5 to 3.01 µM/min and the Vmax [20] was 666 pmol/µM/min. For the same molecule, the Km [21] was 80.7 µM and the Vmax [22] was 1560 pmol/µM/min.
